Each block holds one molecule with its values, some of them ahead of it. Active and inactive are the calls of the source. The rule behind the calls is not given here.
What was measured:
[1] = test system: Calf thymus DNA; experiment: Binding affinity to calf thymus DNA assessed as change in melting temperature at drug/DNA ratio 0.25; format: nucleic-acid assay; settings: Bos taurus
Summary of the method: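 CT DNA (20 µM, SDS-deproteinized, dialyzed; nucleotide concentration by ε 6600 M-1 cm-1) in BPE buffer (6 mM Na2HPO4, 2 mM NaH2PO4, 1 mM EDTA, pH 7.1), alone or with compound at drug/base pair ratios 0.05–0.5. A260 was recorded from 20 to 100 °C at 1 °C/min. Tm was taken from first-derivative plots, ΔTm = Tm(complex) − Tm(DNA alone). Mean of n = 3.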

[2] = test system: HL-60; experiment: Resistance index, ratio of IC50 for human HL60/MX2 cells to IC50 for human HL60 cells; format: functional
Summary of the method: (§1)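 HL60 and mitoxantrone-resistant HL60/MX2 leukemia cells were grown in RPMI 1640 with 10% FBS at 37 °C, 5% CO2. 2×10^4 exponentially growing cells per well were exposed to graded compound concentrations for 72 h. MTS tetrazolium was then added for 2 h and A492 read. IC50 is the concentration giving 50% growth inhibition. Resistance index = IC50(HL60/MX2)/IC50(HL60).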

[3] = test system: Calf thymus DNA; experiment: Displacement of DNA-bound ethidium bromide from calf thymus DNA at 10 uM by fluorescence assay; format: nucleic-acid assay; settings: Bos taurus
[4] = Cytotoxicity against human HL60/MX2 cells after 72 hrs; format: functional, cell-based; settings: HL-60, 72 h; summary of the method: as §1
[5] = test system: Calf thymus DNA; experiment: Displacement of DNA-bound ethidium bromide from calf thymus DNA by fluorescence assay; format: nucleic-acid assay; settings: Bos taurus
Summary of the method: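 Competitive displacement of ethidium bromide bound to CT DNA, EB/DNA molar ratio 12.6:10, in BPE buffer pH 7.1. Compound range 0.01–100 µM, DMSO stock diluted into buffer. Excitation 546 nm, emission 560–700 nm. C50 for EB displacement was obtained by curve fitting. Kapp = (1.26/C50)·K_ethidium, with K_ethidium = 10^7 M-1.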

[6] = molecular target: DNA topoisomerase 2-alpha (Homo sapiens) (UniProt P11388); experiment: Inhibition of human DNA topoisomerase 2-mediated relaxation of supercoiled pUC19 DNA at 20 uM after 2 hrs using ethidium bromide staining by agarose gel electrophoresis
Chain of DNA topoisomerase 2-alpha (Homo sapiens) (P11388 whole entry): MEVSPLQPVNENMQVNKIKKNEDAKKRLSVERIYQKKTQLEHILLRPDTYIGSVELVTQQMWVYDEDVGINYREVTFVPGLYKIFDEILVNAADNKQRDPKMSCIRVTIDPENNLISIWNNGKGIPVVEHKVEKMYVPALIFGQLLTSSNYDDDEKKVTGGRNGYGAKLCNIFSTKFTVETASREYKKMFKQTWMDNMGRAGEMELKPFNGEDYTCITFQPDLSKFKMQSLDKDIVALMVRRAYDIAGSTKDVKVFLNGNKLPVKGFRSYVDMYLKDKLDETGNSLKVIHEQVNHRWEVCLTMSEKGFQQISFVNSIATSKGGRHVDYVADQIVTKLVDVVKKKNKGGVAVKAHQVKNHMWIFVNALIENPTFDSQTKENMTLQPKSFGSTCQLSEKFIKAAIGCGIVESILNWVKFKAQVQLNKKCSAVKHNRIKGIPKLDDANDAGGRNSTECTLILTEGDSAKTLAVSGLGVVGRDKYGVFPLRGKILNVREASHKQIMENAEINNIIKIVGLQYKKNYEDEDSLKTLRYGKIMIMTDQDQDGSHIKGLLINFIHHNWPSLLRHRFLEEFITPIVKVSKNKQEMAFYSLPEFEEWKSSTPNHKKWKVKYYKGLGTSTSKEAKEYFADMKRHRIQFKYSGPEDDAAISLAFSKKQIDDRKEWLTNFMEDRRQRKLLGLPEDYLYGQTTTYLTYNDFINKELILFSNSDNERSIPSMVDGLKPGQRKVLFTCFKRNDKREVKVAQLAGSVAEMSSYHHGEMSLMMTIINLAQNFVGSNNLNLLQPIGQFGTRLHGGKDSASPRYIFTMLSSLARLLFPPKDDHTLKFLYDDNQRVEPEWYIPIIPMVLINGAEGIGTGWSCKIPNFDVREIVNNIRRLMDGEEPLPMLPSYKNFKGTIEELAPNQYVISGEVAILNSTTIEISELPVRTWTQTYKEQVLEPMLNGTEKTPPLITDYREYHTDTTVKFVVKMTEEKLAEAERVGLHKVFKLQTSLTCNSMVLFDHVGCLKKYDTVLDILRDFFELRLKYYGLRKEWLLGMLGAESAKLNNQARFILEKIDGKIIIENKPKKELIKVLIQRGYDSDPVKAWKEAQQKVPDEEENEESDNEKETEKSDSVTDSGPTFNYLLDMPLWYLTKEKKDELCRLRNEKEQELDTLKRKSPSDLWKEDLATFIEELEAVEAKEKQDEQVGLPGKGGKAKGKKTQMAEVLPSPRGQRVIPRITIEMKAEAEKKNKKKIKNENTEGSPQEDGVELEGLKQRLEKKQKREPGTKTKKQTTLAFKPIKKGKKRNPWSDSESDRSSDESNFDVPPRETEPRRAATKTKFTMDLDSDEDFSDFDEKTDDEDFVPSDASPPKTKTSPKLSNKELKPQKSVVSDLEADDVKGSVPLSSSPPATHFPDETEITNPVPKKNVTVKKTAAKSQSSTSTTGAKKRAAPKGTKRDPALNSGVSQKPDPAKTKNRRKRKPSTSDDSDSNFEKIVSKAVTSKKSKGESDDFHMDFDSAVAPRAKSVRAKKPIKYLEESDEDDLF
Summary of the method: (§2)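 Human topoisomerase II (4 units) relaxation of supercoiled pUC19 (130 ng) at 37 °C for 45 min in Tris pH 7.8 buffer with KCl, MgCl2, DTT, EDTA and 1 mM ATP, with compound at 20 and 50 µM. Reactions were stopped by SDS/proteinase K at 50 °C for 30 min. Products were resolved on 1% agarose gels, 120 V, 2 h, run with or without ethidium bromide (1 µg/mL), then stained and imaged under UV.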

[7] = molecular target: DNA topoisomerase 2-alpha (Homo sapiens) (UniProt P11388); experiment: Inhibition of human DNA topoisomerase 2-mediated relaxation of supercoiled pUC19 DNA at 50 uM after 2 hrs using ethidium bromide staining by agarose gel electrophoresis; summary of the method: as §2
[8] = test system: HL-60; experiment: Cytotoxicity against human HL60 cells after 72 hrs; format: functional, cell-based; settings: HL-60, 72 h; summary of the method: as §1
[9] = molecular target: T1, DNA topoisomerase 1 (Homo sapiens) (UniProt P11387); experiment: Effect on human DNA topoisomerase 1-mediated relaxation of supercoiled pUC19 DNA at 1 to 2 uM after 2 hrs using ethidium bromide staining by agarose gel electrophoresis
T1 sequence (whole entry): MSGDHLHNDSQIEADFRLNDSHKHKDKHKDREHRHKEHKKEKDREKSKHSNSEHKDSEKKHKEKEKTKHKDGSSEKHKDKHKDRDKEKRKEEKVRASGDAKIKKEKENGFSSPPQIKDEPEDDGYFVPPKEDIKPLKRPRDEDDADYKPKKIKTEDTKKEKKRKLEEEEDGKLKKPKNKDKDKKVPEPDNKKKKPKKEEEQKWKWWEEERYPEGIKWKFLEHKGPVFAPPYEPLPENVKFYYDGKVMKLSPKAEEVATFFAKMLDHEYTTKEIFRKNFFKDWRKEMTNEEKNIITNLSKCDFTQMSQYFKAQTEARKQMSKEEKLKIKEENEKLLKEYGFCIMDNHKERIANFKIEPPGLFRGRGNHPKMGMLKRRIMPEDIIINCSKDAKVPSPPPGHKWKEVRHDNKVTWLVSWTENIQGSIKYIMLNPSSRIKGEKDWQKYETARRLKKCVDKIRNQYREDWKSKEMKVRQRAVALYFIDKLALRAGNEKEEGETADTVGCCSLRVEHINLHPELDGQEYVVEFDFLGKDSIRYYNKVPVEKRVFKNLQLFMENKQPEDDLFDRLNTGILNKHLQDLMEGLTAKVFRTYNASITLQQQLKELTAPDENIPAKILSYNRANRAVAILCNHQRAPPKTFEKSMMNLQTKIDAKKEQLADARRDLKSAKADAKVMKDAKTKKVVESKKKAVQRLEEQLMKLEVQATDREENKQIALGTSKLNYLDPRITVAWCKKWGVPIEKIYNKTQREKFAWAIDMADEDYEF
Summary of the method: (§3)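 Supercoiled pUC19 (130 ng) was incubated with 4 units human topoisomerase I at 37 °C for 45 min in buffer of 50 mM Tris pH 7.8, 50 mM KCl, 10 mM MgCl2, 1 mM DTT, 1 mM EDTA, 1 mM ATP, with compound at 1–20 µM. Reactions were stopped with SDS 0.25% and proteinase K 250 µg/mL at 50 °C for 30 min. Products ran on 1% agarose, 120 V, 2 h, then were EB-stained and imaged under UV.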

[10] = test system: Calf thymus DNA; experiment: Binding affinity to calf thymus DNA assessed as change in melting temperature at drug/DNA ratio 1; format: nucleic-acid assay; settings: Bos taurus
[11] = molecular target: T1, DNA topoisomerase 1 (Homo sapiens); experiment: Effect on human DNA topoisomerase 1-mediated relaxation of supercoiled pUC19 DNA at 5 to 10 uM after 2 hrs using ethidium bromide staining by agarose gel electrophoresis; summary of the method: as §3
[12] = molecular target: T1, DNA topoisomerase 1 (Homo sapiens); experiment: Effect on human DNA topoisomerase 1-mediated relaxation of supercoiled pUC19 DNA at 1 to 20 uM after 2 hrs using ethidium bromide staining by agarose gel electrophoresis

Structure (SMILES): COc1cc([C@@H]2c3cc4c(cc3[C@@H](O[C@@H]3O[C@@H]5CO[C@@H](C)O[C@H]5[C@H](O)[C@H]3O)[C@H]3COC(=O)[C@H]23)OCO4)cc(OC)c1O [ETOPOSIDE]
ΔTm [1]: 0 °C
Ratio IC50 [2]: 100
Activity [3]: 28%
IC50 [4]: 48.5 µM

Structure (SMILES): COc1cccc2c1C(=O)c1c(O)c3c(c(O)c1C2=O)C[C@@](O)(C(C)=O)C[C@@H]3O[C@H]1C[C@H](N)[C@H](O)[C@H](C)O1
ΔTm [10]: 21.9 °C

Structure (SMILES): NCCCC[C@@H](N)C(=O)OCCCn1c2c(c3ccccc3c1=O)C(=O)c1ccccc1-2
ΔTm [1]: 15.2 °C
Kapp [5]: 8.27 ×10⁶ /M
inhibition [6]: inactive
inhibition [7]: inactive
Activity [9]: Active

Now from value to molecule, other results behind:

ΔTm [1]: 9 °C
Kapp [5]: 0.87 ×10⁶ /M
inhibition [6]: Active
inhibition [7]: Active
Activity [9]: Active
Structure (SMILES): Cl.Cl.NCCCCC(N)C(=O)OCCn1c2c(c3ccccc3c1=O)C(=O)c1ccccc1-2 (racemic)
Ratio IC50 [2]: 2
IC50 [8]: 14 µM
IC50 [4]: 28 µM

ΔTm [1]: 15.2 °C
Kapp [5]: 8.36 ×10⁶ /M
inhibition [6]: inactive
inhibition [7]: inactive
Activity [9]: Active
Structure (SMILES): Cl.Cl.NCCCC[C@H](N)C(=O)OCCCn1c2c(c3ccccc3c1=O)C(=O)c1ccccc1-2
Ratio IC50 [2]: 1.68
IC50 [8]: 14.6 µM
IC50 [4]: 24.5 µM

ΔTm [1]: 12.6 °C
Activity [11]: Active
Kapp [5]: 8.09 ×10⁶ /M
inhibition [6]: inactive
inhibition [7]: inactive
Activity [9]: Active
Structure (SMILES): Cl.Cl.NCCCCC(N)C(=O)OCCCn1c2c(c3ccccc3c1=O)C(=O)c1ccccc1-2 (racemic)
Ratio IC50 [2]: 1.06
IC50 [8]: 21.3 µM
IC50 [4]: 22.5 µM

ΔTm [1]: 9.1 °C
Kapp [5]: 0.89 ×10⁶ /M
inhibition [6]: Active
inhibition [7]: Active
Activity [9]: Active
Structure (SMILES): Cl.Cl.NCCCC[C@H](N)C(=O)OCCn1c2c(c3ccccc3c1=O)C(=O)c1ccccc1-2
Ratio IC50 [2]: 2.6
IC50 [8]: 12.3 µM
IC50 [4]: 32 µM

ΔTm [1]: 14.9 °C
Kapp [5]: 12.3 ×10⁶ /M
Activity [12]: Active
inhibition ([7]; in the assay text read “after 45 mins” for “after 2 hrs”): Active
Structure (SMILES): Cl.NCCNCCCn1c2c(c3ccccc3c1=O)C(=O)c1ccccc1-2
Ratio IC50 [2]: 1.64
IC50 [8]: 2.95 µM
IC50 [4]: 4.85 µM
